Values after ≈ are worked out from the molar mass of the structure shown. Like-named read-outs stand apart in the source and are kept apart here.

One may read the Solubility as the dissolved amount per volume that the medium holds.

Data set [1] can be described thus: Donor solution solubility determination. Format: physicochemical. Conditions: saturation solubility in 0.3 M acetate buffer pH 5.0 containing 10% propylene glycol, 32°C.
The nature of data set [2]: Stability of codrugs in 0.3 M acetate buffer pH 5.0 at 32°C. Format: physicochemical. Conditions: 0.3 M acetate buffer pH 5.0, 32°C. In a few lines:
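Codrug was predissolved in ACN and spiked into prewarmed buffer (<1% ACN). 100 μl aliquots were taken at intervals, quenched with 900 μl ACN and held at -80°C. Analysis was by C18 HPLC-UV with ACN:acidic aqueous (70:30, pH 3.0) mobile phase and standards of 100–10,000 ng/ml. Data were fit to pseudo first-order kinetics; triplicate.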

The nature of data set [3]: In vitro diffusion studies across microneedle-treated skin. Conditions: skin at end of 48 h diffusion experiment. Type of data set: in vitro ADME, Yucatan miniature pig. The procedure, abridged: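 Yucatan minipig skin, dermatomed 1.4-1.8 mm, pierced 20 times with a 5-needle array (100 pores per 0.95 cm2 area). Flow-through cells held at 32°C. Donor: 250 μl of excess drug in 0.3 M acetate pH 5.0 with 10% PG. Receiver: pH 7.4 water with 20% ethanol, 1.5 ml/h. At 48 h the permeation area was minced and extracted overnight in 10 ml ACN at 32°C, then analysed by HPLC; n≥3.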

For data set [4] the following is noted: earlier proof of concept study; cited from earlier work.
The conditions of data set [5]: in 43% PG, 43% ethanol containing solution; data previously reported; cited from earlier work.

In data set [1], `Cl.O=C(Cc1ccccc1Nc1c(Cl)cccc1Cl)Oc1ccc2c3c1O[C@H]1C(=O)CC[C@@]4(O)[C@@H](C2)N(CC2CC2)CC[C@]314` [Codrug I (hydrochloride salt)] displayed a Solubility of 83.8 ± 15.4 mM.
In the case of `O=C(Cc1ccccc1Nc1c(Cl)cccc1Cl)O[C@@H]1CC[C@@]2(O)[C@H]3Cc4ccc(O)c5c4[C@@]2(CCN3CC2CC2)[C@H]1O5` [Codrug II], in data set [2], the “Pseudo first order rate constant (k)” value was found to be 0.0052 days ^−1 and the “Stability (approx. half-life)” value was 130.88 ± 4.94 days.
For the molecule `O=C(Cc1ccccc1Nc1c(Cl)cccc1Cl)Oc1ccc2c3c1O[C@H]1C(=O)CC[C@@]4(O)[C@@H](C2)N(CC2CC2)CC[C@]314` [Codrug I], in data set [2], the “Pseudo first order rate constant (k)” value worked out at 0.0803 days ^−1 and the “Stability (approx. half-life)” value amounted to 8.72 ± 1.05 days. For the same molecule, in data set [3], the “NTX and DIC (parent drugs) in the skin” value is recorded as “quantifiable”. In addition, the formulation half-life in data set [4] was 96 to 120 h. Moreover, the Solubility in data set [5] was 7.23 mM (≈ 4480 µg/mL).
